Test results as given in ChEMBL document CHEMBL1147432, “Rational design of azepane-glycoside antibiotics targeting the bacterial ribosome” (Bioorg Med Chem Lett, 2004).
Values after ≈ are worked out from the molar mass of the structure shown.

Legend:
Nucleic Acid = test: Compound was tested for binding to the bacterial decoding-site RNA target using an RNA fluorescence assay; type: nucleic-acid assay
Method in brief: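 Fluorescence assay on a model decoding-site oligonucleotide, reporting ligand-induced flipping out of adenines A1492 and A1493; binding curve averaged from two titrations and fitted to a single-site model to give IC50.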

Escherichia coli = test: Antibacterial activity against Escherichia coli (Strain ATCC 25922); type: functional
Staphylococcus aureus [1] = test: Antibacterial activity against Staphylococcus aureus (ATCC-25923); type: functional
Staphylococcus aureus [2] = test: Compound was tested for bacterial translation inhibition (in vitro) using transcription-translation assay; type: functional
Method in brief: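 Coupled in vitro transcription–translation assay; IC50 from dose–response curves averaged over six independent experiments, error bars ±1σ.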

[3] = Cytotoxic concentration against proliferation of eukaryotic cells; type: functional

With `NC[C@H]1O[C@H](O[C@H]2C[C@@H]3COC(=O)N3CC[C@@H]2N)[C@H](N)[C@@H](O)[C@@H]1O` the IC50 (Nucleic Acid) was > 250 µM, the MIC (Escherichia coli) was > 64 µg/mL and the MIC (Staphylococcus aureus [1]) was > 64 µg/mL. The IC50 (Staphylococcus aureus [2]) was > 1000 µM.

In the case of `NC[C@H]1O[C@H](O[C@@H]2CCN[C@H](CO)C[C@H]2N)[C@H](N)[C@@H](O)[C@@H]1O`, the IC50 (Nucleic Acid) is reported as > 250 µM, the MIC (Escherichia coli) is reported as > 64 µg/mL and the MIC (Staphylococcus aureus [1]) is reported as > 64 µg/mL. The IC50 (Staphylococcus aureus [2]) was 47 µM.

In the case of `NC[C@H]1O[C@H](O[C@H]2C[C@H](CO)NCC[C@@H]2N)[C@H](N)[C@@H](O)[C@@H]1O`, the IC50 (Nucleic Acid) is reported as 11 µM, the MIC (Escherichia coli) is reported as > 64 µg/mL and the MIC (Staphylococcus aureus [1]) is reported as 64 µg/mL (≈ 200 µM). For the same compound, the IC50 (Staphylococcus aureus [2]) was 5.7 µM and the CC50 [3] was > 320 µM.

For `N[C@H]1[C@@H](O[C@H]2C[C@H](CO)NCC[C@@H]2N)O[C@H](CO)[C@@H](O)[C@@H]1O`, the IC50 (Nucleic Acid) was > 250 µM, the MIC (Escherichia coli) was > 64 µg/mL and the MIC (Staphylococcus aureus [1]) was > 64 µg/mL. It also gave an IC50 (Staphylococcus aureus [2]) of 110 µM.

In the case of `NC[C@H]1O[C@H](O[C@H]2CCN[C@@H](CO)C[C@@H]2N)[C@H](N)[C@@H](O)[C@@H]1O`, the IC50 (Nucleic Acid) is reported as > 250 µM, the MIC (Escherichia coli) is reported as > 64 µg/mL and the MIC (Staphylococcus aureus [1]) is reported as > 64 µg/mL. It also gave an IC50 (Staphylococcus aureus [2]) of 370 µM.

In the case of `NC[C@H]1C[C@H](O[C@H]2O[C@H](CN)[C@@H](O)[C@H](O)[C@H]2N)[C@@H](N)CCN1`, the IC50 (Nucleic Acid) is reported as > 250 µM, the MIC (Escherichia coli) is reported as > 64 µg/mL and the MIC (Staphylococcus aureus [1]) is reported as > 64 µg/mL. The IC50 (Staphylococcus aureus [2]) was 170 µM.

With `NC[C@H]1O[C@H](O[C@@H]2CCN[C@@H](CO)C[C@H]2N)[C@H](N)[C@@H](O)[C@@H]1O` the IC50 (Nucleic Acid) was > 250 µM, the MIC (Escherichia coli) was > 64 µg/mL and the MIC (Staphylococcus aureus [1]) was > 64 µg/mL. It also gave an IC50 (Staphylococcus aureus [2]) of 230 µM.

For `NC[C@H]1O[C@H](O[C@@H]2C[C@H](CO)NCC[C@H]2N)[C@H](N)[C@@H](O)[C@@H]1O`, the IC50 (Nucleic Acid) was 12 µM, the MIC (Escherichia coli) was > 64 µg/mL and the MIC (Staphylococcus aureus [1]) was 32 µg/mL (≈ 99.9 µM). For the same compound, the IC50 (Staphylococcus aureus [2]) was 6.4 µM and the CC50 [3] was > 320 µM.

In the case of `NC[C@H]1O[C@H](O[C@H]2CCN[C@H](CO)C[C@@H]2N)[C@H](N)[C@@H](O)[C@@H]1O`, the IC50 (Nucleic Acid) is reported as > 250 µM, the MIC (Escherichia coli) is reported as > 64 µg/mL and the MIC (Staphylococcus aureus [1]) is reported as > 64 µg/mL. It also gave an IC50 (Staphylococcus aureus [2]) of 39 µM.

With `CN1CC[C@H](N)[C@@H](O[C@H]2O[C@H](CN)[C@@H](O)[C@H](O)[C@H]2N)C[C@@H]1CO` the IC50 (Nucleic Acid) was > 250 µM, the MIC (Escherichia coli) was > 64 µg/mL and the MIC (Staphylococcus aureus [1]) was > 64 µg/mL. The IC50 (Staphylococcus aureus [2]) was 75 µM.

For `NC[C@H]1O[C@H](O[C@H]2C[C@H](CO)NCC[C@@H]2N)[C@H](N)[C@@H](OCc2ccccc2)[C@@H]1OCc1ccccc1`, the IC50 (Nucleic Acid) was > 250 µM, the MIC (Escherichia coli) was > 64 µg/mL and the MIC (Staphylococcus aureus [1]) was > 64 µg/mL. For the same compound, the IC50 (Staphylococcus aureus [2]) was > 1000 µM.

In the case of `NC[C@H]1O[C@H](O[C@@H]2C[C@@H](CO)NCC[C@H]2N)[C@H](N)[C@@H](O)[C@@H]1O`, the IC50 (Nucleic Acid) is reported as 80 µM, the MIC (Escherichia coli) is reported as > 64 µg/mL and the MIC (Staphylococcus aureus [1]) is reported as > 64 µg/mL. The IC50 (Staphylococcus aureus [2]) was 180 µM.

With `NC[C@H]1O[C@H](O[C@H]2C[C@H](CCl)NCC[C@@H]2N)[C@H](N)[C@@H](O)[C@@H]1O` the IC50 (Nucleic Acid) was > 250 µM, the MIC (Escherichia coli) was > 64 µg/mL and the MIC (Staphylococcus aureus [1]) was > 64 µg/mL. The IC50 (Staphylococcus aureus [2]) was 82 µM.
